Reference: paper PMC4569680 (Advances in Therapy, 2015)
Where two headings read alike, the source gives them in different places. Marks after values point to notes of the source that are not given here. One block for each compound: values may come before it.

What was measured:
[1] = test system: Japanese patients with T2DM; assay: Urinary glucose excretion; assay type: in vivo, human; details: for mean change from baseline in UGE0–24h: Day 1
In short: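 Urine was collected in timed intervals (0–2 through 13–24 h) on Days 0, 1 and 16, and as 0–24 h pools on Days 2–6, 15, 17 and 18. Dosing was 25–400 mg or placebo QD on Day 1 and Days 3–16. Change from the Day 0 single-blind placebo baseline was determined on each collection day.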

[2] = assay type: in vivo, human; details: for AR (accumulation ratio): AUC0–24h Day 16 / AUC0–24h Day 1, mean (SD)
In short: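 Patients received 25–400 mg QD or placebo on Day 1 and Days 3–16, fasted overnight, with a standardized breakfast within 10 min. Venous blood was drawn at 0, 0.5, 1, 1.5, 2, 3, 4, 6, 8 and 12 h on Days 1 and 16, and before breakfast on Days 2, 17 and 18. Drug was measured by HPLC-MS/MS, range 1–2000 ng/mL. AR = AUC0–24h Day 16/Day 1; linearity factor = AUC0–24h Day 16/AUC0–∞ Day 1.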

[3] = 24-h urinary excretion rate of unchanged canagliflozin; assay type: in vivo, human; details: for Urinary excretion rate: mean (SD)
In short: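 Urine was collected 0–24 h on Days 1 and 16 during once-daily dosing at 25, 100, 200 or 400 mg, given on Day 1 and Days 3–16 between 8:00 and 9:00 a.m. A standardized breakfast followed within 10 min. Unchanged drug was measured by solid-phase extraction and HPLC-MS/MS with a 13C6-labelled internal standard. The validated range was 1–2000 ng/mL.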

[4] = test system: Japanese patients with T2DM; assay: Volume-related safety; assay type: in vivo, human
In short: (§1)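 Volume-related safety was followed as changes from baseline in blood and urinary laboratory parameters: urine volume, sodium excretion, urine and serum osmolality, and hematocrit. Vital signs covered blood pressure, pulse rate and body temperature. Patients received 25–400 mg QD or placebo on Day 1 and Days 3–16 with standardized meals. Urine was collected in timed intervals or 0–24 h pools.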

[5] = test system: Japanese patients with T2DM; assay: Renal threshold for glucose excretion; assay type: in vivo, human; details: Days 1 and 16, versus baseline Day 0
In short: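 RTG was calculated post hoc for Days 0, 1 and 16 from measured plasma glucose, UGE and estimated glomerular filtration rate. Day 0 was a single-blind placebo baseline after an overnight fast; standardized meals were given at about 0, 4.5 and 10.5 h post-dose.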

[6] = test system: Japanese patients with T2DM; assay: Adverse events; assay type: in vivo, human
[7] = test system: Japanese patients with T2DM; assay: Urinary electrolyte excretion in 24 hours; assay type: in vivo, human
In short: as §1

[8] = cited from earlier work
[9] = 25 mg QD repeated dose, Day 16, mean (SD), n = 12
[10] = 25 mg single dose, Day 1, mean (SD), n = 12
[11] = 100 mg QD repeated dose, Day 16, mean (SD), n = 12
[12] = 100 mg single dose, Day 1, mean (SD), n = 12
[13] = 200 mg QD repeated dose, Day 16, mean (SD), n = 14
[14] = 200 mg single dose, Day 1, mean (SD), n = 14
[15] = 400 mg QD repeated dose, Day 16, mean (SD), n = 13
[16] = 400 mg single dose, Day 1, mean (SD), n = 13
[17] = canagliflozin groups pooled, 2 cases in 2 of 51 patients

AUC0–24h [2, 9]: 1556 (387) ng·h/mL
C max [2, 9]: 263 (91) ng/mL
t 1/2 [2, 9]: 14.21 (7.46) h
t max ([2]; 25 mg QD repeated dose, Day 16, median [min–max], n = 12): 1.0 [1.0–3.0] h
AUC0–24h [2, 10]: 1295 (240) ng·h/mL
C max [2, 10]: 248 (55) ng/mL
t 1/2 [2, 10]: 10.70 (1.76) h
t max ([2]; 25 mg single dose, Day 1, median [min–max], n = 12): 1.0 [1.0–2.0] h
AR (accumulation ratio) ([2]; 25 mg, n = 12): 1.19 (0.12)
AUC0–24h [2, 11]: 6635 (1367) ng·h/mL
C max [2, 11]: 1136 (330) ng/mL
t 1/2 [2, 11]: 11.81 (3.22) h
t max ([2]; 100 mg QD repeated dose, Day 16, median [min–max], n = 12): 1.0 [1.0–1.5] h
AUC0–24h [2, 12]: 5468 (899) ng·h/mL
C max [2, 12]: 1126 (228) ng/mL
t 1/2 [2, 12]: 10.22 (1.89) h
t max ([2]; 100 mg single dose, Day 1, median [min–max], n = 12): 1.0 [1.0–1.5] h
AR (accumulation ratio) ([2]; 100 mg, n = 12): 1.21 (0.12)
t 1/2 ([2]; 200 mg QD repeated dose, Day 16, mean (SD), n = 13): 16.16 (5.87)^c h
AUC0–24h [2, 13]: 16,716 (5464) ng·h/mL
C max [2, 13]: 2688 (805) ng/mL
t max ([2]; 200 mg QD repeated dose, Day 16, median [min–max], n = 14): 1.3 [1.0–1.5] h
AUC0–24h [2, 14]: 11,991 (3042) ng·h/mL
C max [2, 14]: 2304 (539) ng/mL
t 1/2 [2, 14]: 13.26 (4.96) h
t max ([2]; 200 mg single dose, Day 1, median [min–max], n = 14): 1.0 [1.0–1.5] h
AR (accumulation ratio) ([2]; 200 mg, n = 14): 1.38 (0.17)
t 1/2 ([2]; 400 mg QD repeated dose, Day 16, mean (SD), n = 12): 15.76 (5.56)^d h
AUC0–24h [2, 15]: 30,766 (7916) ng·h/mL
C max [2, 15]: 5236 (1123) ng/mL
t max ([2]; 400 mg QD repeated dose, Day 16, median [min–max], n = 13): 1.0 [1.0–1.5] h
AUC0–24h [2, 16]: 21,836 (4983) ng·h/mL
C max [2, 16]: 5028 (1733) ng/mL
t 1/2 [2, 16]: 12.15 (2.34) h
t max ([2]; 400 mg single dose, Day 1, median [min–max], n = 13): 1.0 [1.0–3.0] h
AR (accumulation ratio) ([2]; 400 mg, n = 13): 1.42 (0.29)
mean accumulation ratios (ARs) ([2]; AUC0–24h Day 16 / AUC0–24h Day 1, across doses 25–400 mg): 1.19–1.42
linearity factors ([2]; AUC0–24h Day 16 / AUC0–∞ Day 1, any dose (25, 100, 200, 400 mg)): ~1
elimination half-life (t 1/2) ([2]; Day 1, across doses 25–400 mg): 10.22 to 13.26 h
elimination half-life (t 1/2) ([2]; Day 16, across doses 25–400 mg): 11.81 to 16.16 h
t max ([2]; Day 16, across doses 25–400 mg): 1.0 to 1.3 h
plasma concentration reaches steady state ([2]; repeated QD dosing from Day 3, all doses): ≤ 7 days
Urinary excretion rate ([3]; 25 mg QD repeated dose, Day 16, 0–24 h, n = 12): 0.599 (0.183) %
Urinary excretion rate ([3]; 25 mg single dose, Day 1, 0–24 h, n = 12): 0.387 (0.070) %
Urinary excretion rate ([3]; 100 mg QD repeated dose, Day 16, 0–24 h, n = 12): 0.641 (0.204) %
Urinary excretion rate ([3]; 100 mg single dose, Day 1, 0–24 h, n = 12): 0.384 (0.084) %
Urinary excretion rate ([3]; 200 mg QD repeated dose, Day 16, 0–24 h, n = 14): 0.614 (0.195) %
Urinary excretion rate ([3]; 200 mg single dose, Day 1, 0–24 h, n = 14): 0.424 (0.107) %
Urinary excretion rate ([3]; 400 mg QD repeated dose, Day 16, 0–24 h, n = 13): 0.495 (0.153) %
Urinary excretion rate ([3]; 400 mg single dose, Day 1, 0–24 h, n = 13): 0.385 (0.097) %
24-h urinary excretion rate of unchanged canagliflozin ([3]; Day 1, means at each dose): approximately 0.4%
24-h urinary excretion rate of unchanged canagliflozin ([3]; Day 16, means at each dose): 0.5–0.6%
urinary sodium excretion ([7]; Day 1, reversed within a week): transient nominal increase
urinary excretion of electrolytes (potassium, chloride, calcium, magnesium, inorganic phosphorus) ([7]; canagliflozin-treated groups compared with the placebo group): No remarkable changes were observed
Compound: Cc1ccc([C@@H]2O[C@H](CO)[C@@H](O)[C@H](O)[C@H]2O)cc1Cc1ccc(-c2ccc(F)cc2)s1 [Canagliflozin]
UGE after the last administration ([1]; 24–48 and 48–72 h after the last administration, ≥100 mg): increase in UGE was detected
mean change from baseline in UGE0–24h ([1]; 25-mg group): approximately 60 g/day
mean change from baseline in UGE0–24h ([1]; 100–400-mg groups): 80 to 110 g/day
24-h urine volume ([4]; Day 1, canagliflozin groups): slightly increased
change in urine osmolality over time from baseline ([4]; Day 1, canagliflozin-treated groups): trend toward an increase
pulse rate and incidence of orthostatic hypotension ([4]; data not shown): No increases were observed
hematocrit level ([4]; during the study period): remained unchanged
serum osmolality ([4]; during the treatment period): maintained constant
mean systolic and diastolic blood pressures ([4]; groups that received ≥100 mg): tended to decrease
RTG0–24h [5]: decreased
nasopharyngitis, patients with AE ([6]; canagliflozin groups pooled, 1 case in 1 of 51 patients): 2.0%
dizziness, patients with AE [6, 17]: 3.9%
toothache, patients with AE [6, 17]: 3.9%
urine ketone body present, patients with AE ([6]; canagliflozin groups pooled, 3 cases in 3 of 51 patients): 5.9%
anemia, patients with AE ([6]; canagliflozin groups pooled, 4 cases in 4 of 51 patients): 7.8%
diarrhea, patients with AE ([6]; canagliflozin groups pooled, 6 cases in 5 of 51 patients): 9.8%
occult blood positive, patients with AE ([6]; canagliflozin groups pooled, 14 cases in 12 of 51 patients): 23.5%
urinary ketones observed ([6]; canagliflozin-treated groups, all mild): 3 patients
urinary ketones observed ([6]; dose of 200 mg): 2 cases
urinary ketones observed ([6]; dose of 400 mg): 1 case
tolerability ([6]; short-term study, patients with T2DM, 25–400 mg): well tolerated
AEs related to skin disorders ([6]; whole study): not observed

Compound: NS(=O)(=O)c1cc2c(cc1Cl)N=CNS2(=O)=O [chlorothiazide]
persistence of diuretic effects [8]: about 1 week
